HIV Rev-RRE inh – inhibitors of HIV-1 Rev-RRE RNA interaction | inhibition, % at 8 µM | 0.79% of 97,000 active | Rev peptide-RRE RNA binding, FRET | AID 704;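 active = inhibition above the screen-wide mean plus 3 SD, cut at about 35% in these data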;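 also: 0% = median DMSO wells and 100% = median Neomycin B control wells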
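Probe or stimulus: fluorescein-Rev peptide as binding partner; assay system: Cy5-tagged RRE RNA duplex with fluorescein-tagged Rev peptide; timing: 5 min compound–RNA preincubation, then 15 min with peptide, 25 °C; medium: HEPES pH 7.5 buffer with KCl, MgCl2, NaCl and EDTA; signal: fluorescein-to-Cy5 FRET, 480 nm excitation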
Cav3 T inh – human Cav3.2 channel inhibition, primary screen. O95180. Cav3.2-expressing cells, Fluo-4 calcium fluorescence FDSS; stronger effect = lower value. B-score at 10 µM. 4% of 100,000 active. AID 449739;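 active = single-dose well whose peak fluorescence ratio is a statistical outlier from its plate by either plate-standardised score or position-corrected B-score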
PLK1 kinase inh – inhibitors of human PLK1 kinase; inhibition, % at 10 µM; recombinant PLK1 kinase, TR-FRET peptide phosphorylation; 0.53% of 97,000 active; AID 619; P53350;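 active = inhibition of 50% or more in the single-concentration screen; inactive = inhibition below 50%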;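 also: 0% = DMSO max control and 100% = H-89 dihydrochloride min control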
Target sequence (P53350 whole entry, looked up): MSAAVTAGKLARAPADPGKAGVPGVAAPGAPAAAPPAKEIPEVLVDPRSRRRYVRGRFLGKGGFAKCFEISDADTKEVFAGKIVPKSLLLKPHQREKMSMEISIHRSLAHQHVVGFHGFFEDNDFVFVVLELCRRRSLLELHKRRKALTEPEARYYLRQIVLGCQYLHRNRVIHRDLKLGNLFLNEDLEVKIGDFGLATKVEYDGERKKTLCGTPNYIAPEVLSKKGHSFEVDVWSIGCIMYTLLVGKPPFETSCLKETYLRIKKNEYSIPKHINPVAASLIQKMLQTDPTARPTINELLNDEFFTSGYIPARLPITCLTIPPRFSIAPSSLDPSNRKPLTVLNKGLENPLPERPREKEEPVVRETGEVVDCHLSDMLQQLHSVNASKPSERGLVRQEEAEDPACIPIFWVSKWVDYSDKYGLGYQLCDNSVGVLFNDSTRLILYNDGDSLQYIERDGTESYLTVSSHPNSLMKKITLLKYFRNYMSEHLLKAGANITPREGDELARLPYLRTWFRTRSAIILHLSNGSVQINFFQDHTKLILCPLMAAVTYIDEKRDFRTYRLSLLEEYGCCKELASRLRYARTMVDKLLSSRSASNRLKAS
FAK blocker – blocks human focal adhesion kinase activity; biochemical FAK kinase activity assay; inhibition, %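 (tested at 7 µM)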; 0.84% of 97,000 active; AID 727; in the data active = inhibition above about 19%;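 also: 0% = DMSO and 100% = reference compound high control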
Plk1 PBD FP – inhibitors of human Plk1 polo box domain binding; P53350; Plk1 PBD phosphopeptide binding, fluorescence polarization; inhibition, %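 (tested at about 20 µM)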; 0.13% of 97,000 active; AID 693; in the data active = inhibition above about 34%, passing the limit was not always enough
EphB4 ephrin blk – EphB4-ephrin-B2 interaction antagonism | P54760 | AID 720 | inhibition, % at 7 µM | 0.15% of 97,000 active | EphB4 LBD / TNYL-RAW-Alexa532 peptide, fluorescence polarization;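 active = inhibition above the screen-wide mean inhibition plus 3 SD, cut at about 15% in these data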;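 also: 0% = DMSO wells and 100% = excess unlabeled TNYL-RAW peptide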
An asterisk follows results filed as active. In the library only some 5.3% were active in any assay of this set; here they are far more common.

How did COc1cc(OC)cc(C(=O)Nc2cc(NC(=O)c3ccco3)ccc2OC)c1 do in these assays?
HIV Rev-RRE inh: 3; Cav3 T inh: -0.092; PLK1 kinase inh: -7; FAK blocker: 1; Plk1 PBD FP: 0; EphB4 ephrin blk: -3

Results for CCN1N=C(c2cc(Cl)sc2Cl)CSC1=O ?
HIV Rev-RRE inh: 11; Cav3 T inh: -2.8; PLK1 kinase inh: -13; FAK blocker: 2; Plk1 PBD FP: -8; EphB4 ephrin blk: -1

How did CSc1nc2ccc(NS(=O)(=O)c3ccc4c(c3)OCCO4)cc2s1 do in these assays?
Cav3 T inh: -4.5*

What do the screens show for `CCOc1cc(C(=S)N2CCCCC2)ccc1OS(=O)(=O)c1ccc(Br)cc1`?
HIV Rev-RRE inh: -6; Cav3 T inh: -4.9*; PLK1 kinase inh: 13; FAK blocker: 1; Plk1 PBD FP: 8; EphB4 ephrin blk: -11

What do the screens show for `Cc1cc(C)nc(N2CCCC(C(=O)NCc3ccccc3)C2)n1` (centres undefined)?
HIV Rev-RRE inh: 6; Cav3 T inh: 1.3; PLK1 kinase inh: -8; FAK blocker: 2; Plk1 PBD FP: 21; EphB4 ephrin blk: 29*

What do the screens show for `Cc1cccc(NC(=O)c2cc3n(n2)C(C(F)(F)F)CC(c2ccc4c(c2)OCO4)N3)c1` (centres undefined)?
HIV Rev-RRE inh: 13; Cav3 T inh: -7.3*; PLK1 kinase inh: -17; FAK blocker: -1; Plk1 PBD FP: -18; EphB4 ephrin blk: 3

How did CCc1c(C(=O)N/N=C/c2ccc(C)o2)csc1C do in these assays?
HIV Rev-RRE inh: 4; Cav3 T inh: 0.056; PLK1 kinase inh: -4; FAK blocker: 2; Plk1 PBD FP: -5; EphB4 ephrin blk: -4

How did Cc1ccc(CNC(=O)C(=O)NCC2OCCN2C(=O)c2ccc(Cl)cc2)cc1 (centres undefined) do in these assays?
Cav3 T inh: -4.4*

How did CCOC(=O)c1ccc(NC(=S)Nc2ccc(Br)cc2N)cc1 do in these assays?
Cav3 T inh: -2.2

How did COc1ccccc1-n1c(SCC(N)=O)nnc1-c1ccccc1 do in these assays?
HIV Rev-RRE inh: 5; Cav3 T inh: 0.95; PLK1 kinase inh: -11; FAK blocker: 7; Plk1 PBD FP: 5; EphB4 ephrin blk: -2

How did CC(=O)n1cc([C@H]2C=C(C(=O)N3CCOCC3)O[C@@H](OCCCCO)C2)c2ccccc21 do in these assays?
Cav3 T inh: 0.18

What do the screens show for `CCc1ccc(NC(=O)C(C)Oc2nnc(-c3cccs3)c(-c3cccs3)n2)cc1` (centres undefined)?
HIV Rev-RRE inh: 16; Cav3 T inh: -4.4*; PLK1 kinase inh: -2; FAK blocker: 3; Plk1 PBD FP: 21; EphB4 ephrin blk: 10

Results for CC(OC(=O)Cc1coc2cc3c(cc12)CCC3)C(=O)NCc1ccc2c(c1)OCO2 (centres undefined) ?
HIV Rev-RRE inh: 5; Cav3 T inh: -0.76; PLK1 kinase inh: -2; FAK blocker: -1; Plk1 PBD FP: 10; EphB4 ephrin blk: 2

What do the screens show for `COC(=O)C(CC(=O)c1ccc(Cl)cc1)c1ccc(C)cc1` (centres undefined)?
HIV Rev-RRE inh: 6; PLK1 kinase inh: -4; FAK blocker: 9; Plk1 PBD FP: 4; EphB4 ephrin blk: -7

What do the screens show for `CC1(c2nnc(-c3ccncc3)o2)CC(c2ccc(F)cc2)=NO1` (centres undefined)?
Cav3 T inh: 0.76

Results for Nc1nc(N2CCN(C(=O)c3ccco3)CC2)nc2ccccc12 ?
HIV Rev-RRE inh: -1; Cav3 T inh: 0.37; PLK1 kinase inh: -2; FAK blocker: 2; Plk1 PBD FP: -24; EphB4 ephrin blk: -4

How did Cc1ccc(S(=O)(=O)N2CCCC2C(=O)Nc2nc3c(s2)CCCC3)cc1 (centres undefined) do in these assays?
HIV Rev-RRE inh: 10; Cav3 T inh: -4.1; PLK1 kinase inh: -2; FAK blocker: -2; Plk1 PBD FP: -15; EphB4 ephrin blk: -9

What do the screens show for `CCOC(=O)/C=C1\SCC(=O)N1CCOc1cccc(Br)c1`?
Cav3 T inh: -4.3*
